This sample holds only a part of the variants without activity.
B1: tRNA (parent)
chain: GUUCCGUUGGCGUAAUGGUAACGCGUCUCCCUCCUAAGGAGAAGACUGCGGGUUCGAGUCCCGUACGGAACG

Variants of: B1
Assay: yeast fitness relative to wild type (ratio to wild type); higher = fitter; tRNA-Arg(CCU), competitive growth, 37 C, YPD
How it was run: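 Changes in genotype frequencies gave Darwinian fitness relative to wild type. Frequencies were read by 100-nucleotide paired-end sequencing of gene amplicons before and after pooled Saccharomyces cerevisiae strains, carrying tRNA-Arg(CCU) gene variants at the native locus, were competed in YPD at 37°C for 24 hours in six replicates. A genotype was kept only with ≥ 100 starting reads, and estimates < 0.5 were set to 0.5.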

With GUUCCGUUGGCGUAAUGGUCACGCGUCUCCCUCGUAAGGAGAUGACUGCGGGUUCGAGUCCCGUACGGAACG [A20C C34G A43U] as the variant, how does the yeast fitness read?
The yeast fitness was at most 0.5.

For GUUCCGUUGGCGUAAUGGUCACGCGUCUCCAUCGUAAGGAGAAGACUGCGGGUUCGGGUCCCGUUCGGAACG [A20C C31A C34G A57G A65U], which yeast fitness is on record?
Its yeast fitness is at most 0.5.

With GUUCCGUUGGCGUAAUGGUCACACGUCUCCCUCCUAAGGAGAAGACUGCGGGUUGGAGUACCGUACGGAACG [A20C G23A C55G C60A] as the variant, how does the yeast fitness read?
The yeast fitness was 0.561.

Which yeast fitness does the source give for GUUCCGUUGGCGUAAUGGUCACGCGUCUCCUUCCUAAGGAGAAGACUGCGGGUUCGAGUCCCGUACGGAACG [A20C C31U] here?
Its yeast fitness is 1.03.

With GUUCCGUUGGCGUAAUGGUCACGCGUCUCCGUCCUAAGGAGAAGACUGCGGGUUCGAGUCCCGUACGGAACG [A20C C31G] as the variant, how does the yeast fitness read?
The yeast fitness was 0.744.

For GUUCCGUUGGCGUAAUGGUCACGCGUCUCCCUCCUAAGGAGAAGACUGCGGGUUCAAGUCCCGUACGGAACG [A20C G56A], which yeast fitness is on record?
The yeast fitness was 0.866.

With GUUCCGUUGGCGUAAUGGUCACGCGUCUCCCUCCUAAGGAGAAGACUGCGGGUUCUAGUCCCGUACGGAACG [A20C G56U] as the variant, how does the yeast fitness read?
Its yeast fitness is 0.765.

For GUUCCGUUGGCGUAAUGGUCACACGUCUCCCUCCAAAGGAGAAGACUGCGGCUUAGAGUCCCGUACGGAACG [A20C G23A U35A G52C C55A], which yeast fitness is on record?
The yeast fitness was at most 0.5.

With GUUCCGUUGGCGUAAUGGUCACGCGUCUCCCUCCUAAGGAGAAGACUGCGGGUUCGAGUGCUGUACGGAACG [A20C C60G C62U] as the variant, how does the yeast fitness read?
Its yeast fitness is at most 0.5.

For GUUCCGUUGGCGUAAUGGUCACGCGUCUCCCUCUUAAGGAGAAGACUGCGGAUUCGAGUCCCGUACGAAACG [A20C C34U G52A G68A], which yeast fitness is on record?
Its yeast fitness is at most 0.5.

With GUUCCGUUGGCGUAAUGGUCACGCGUCUCCCUCCUAAGGAGAAGACUAAGGGUUCGAGUCCCGUACGGAACG [A20C G48A C49A] as the variant, how does the yeast fitness read?
The yeast fitness was 0.557.

For GUUCCGUUGGCGUAAUGGUCACGCGUCUCCCUCCUAAGGAGAAGACUACGGGUUCGAGUCCCGUACGGAACG [A20C G48A], which yeast fitness is on record?
Its yeast fitness is 0.908.

For GUUCCGUUGGCGUAAUGGUCACGCGUCUCACUCCUAAGGAGAAGACUGCGGGUUGGAGUCCCGUACGGAACG [A20C C30A C55G], which yeast fitness is on record?
The yeast fitness was 0.557.

Which yeast fitness does the source give for GUUCCGUUGGCGUAAUGGUCACGCGUCUCACUCCUAAGGAGAAGACUGCGGGUUAGAGUCCCGUACGGAACG [A20C C30A C55A] here?
Its yeast fitness is 0.571.

Which yeast fitness does the source give for GUUCCGUUGGCGUAAUGGUCACGCGUCUUCCUCCUAAGGAGAAGACUGCCGGUUCGAGGCCUGUACGAAACG [A20C C29U G50C U59G C62U G68A] here?
Its yeast fitness is 0.567.

With GUUCCGUUGGCGUAAUGGUCACGCCUCUCCCUCCUAAGGCGACGACUGCGGGUUAGAGUCGCGUAGGGAACG [A20C G25C A40C A43C C55A C61G C66G] as the variant, how does the yeast fitness read?
Its yeast fitness is at most 0.5.

Which yeast fitness does the source give for GUUCCGUUGGCGUAAUGGUCACGCGUCUCCCUCCUAAGGAGAAGACUGCGGGUUCGAGUACCGUACGGAACG [A20C C60A] here?
Its yeast fitness is 0.587.

For GUUCCGUUGGCGUAAUGGUCACGCGUCUCGCUCCUAAGGGGAAGACUGCGGGUUCGAGUCCCGUACGGAACG [A20C C30G A40G], which yeast fitness is on record?
The yeast fitness was at most 0.5.

With GUUCCGUUGGCGUAAUGGUCACGCGUCUCCCUCUUAAGGAGAAGACUGCGGGUUCGAGUACCGUAUGGAUCG [A20C C34U C60A C66U A70U] as the variant, how does the yeast fitness read?
Its yeast fitness is at most 0.5.

With GUUCCGUUGGCGUAAUGGUCACGCGUCUCUCUCCUAAGGAGAAGACUGCGGGUUCGAGUCCCGUACGAAACG [A20C C30U G68A] as the variant, how does the yeast fitness read?
Its yeast fitness is at most 0.5.

With GUUCCGUUGGCGUAAUGGUCACACGUCUUCCUCCUCAGGAGACGACUGCGGGUUCGAGUCCCGUACGGAACG [A20C G23A C29U A36C A43C] as the variant, how does the yeast fitness read?
The yeast fitness was at most 0.5.

For GUUCCGUUGGCGUAAUGGUCACGCGUCUCGCUCCUAAGGAGAAGAAGGAGGAUUCGACUCCCGGGCGGAACG [A20C C30G C46A U47G C49A G52A G58C U64G A65G], which yeast fitness is on record?
Its yeast fitness is at most 0.5.

Which yeast fitness does the source give for GUUCCGUUGGCGUAAUGGUCACGCGUCUCUCUCCUAAGGAGAAGACUGCGGGUUCGAGUCACGUACGGAACG [A20C C30U C61A] here?
The yeast fitness was at most 0.5.

Which yeast fitness does the source give for GUUCCGUUGGCGUAAUGGUCACGCGUCUUCCACCUAAGGAGAAGACUGCGGGUUCGAGUCCUGUACGGAUCG [A20C C29U U32A C62U A70U] here?
The yeast fitness was at most 0.5.

For GUUCCGUUGGCGUAAUGGUCACGCGUCUCCAUCCUAAGGAGAAGACUGCGGGUUCGAGCCCCGUACGGAACG [A20C C31A U59C], which yeast fitness is on record?
The yeast fitness was 0.599.

For GUUCCGUUGGCGUAAUGGUCACGCGUCUCCCUCGUAAGGAGAAGACUGCGGGUUCGAGUCCCGUACUGGACG [A20C C34G G67U A69G], which yeast fitness is on record?
The yeast fitness was at most 0.5.

For GUUCCGUUGGCGUAAUGGUCACGCGUCUCCCUCCUAAGGAGAAAAUUGCGGGUUCGAGUCCCGUACGGCACG [A20C G44A C46U A69C], which yeast fitness is on record?
The yeast fitness was 0.698.

Which yeast fitness does the source give for GUUCCGUUGGCGUAAUGGUCACGCCUCUCCCUUCUAAGGAGAAGACUGCGGGUUCGAGUACCGUAGGGAACG [A20C G25C C33U C60A C66G] here?
The yeast fitness was at most 0.5.

For GUUCCGUUGGCGUAAUGGUCACGCGUCUCCCUACUAAGGAGAAGACUGCGGGUUCGAGUCCCGUACGGAGCG [A20C C33A A70G], which yeast fitness is on record?
Its yeast fitness is 0.592.

With GUUCCGUUGGCGUAAUGGUCACGCGUCUCCCUCCUAAGGACCAGACUGCGGGUUCAAGUCCCGCACGGAACG [A20C G41C A42C G56A U64C] as the variant, how does the yeast fitness read?
The yeast fitness was at most 0.5.

For GUUCCGUUGGCGUAAUGGUCACGCGUCUCCCUCCUAAGGAGAAGACUGCGGGUUCAAGUCCCGUACAGAACG [A20C G56A G67A], which yeast fitness is on record?
The yeast fitness was 0.577.

With GUUCCGUUGGCGUAAUGGUCACGCGUCUCUCUCCUAAGGAGAAGAAUGCGGGUUCGAGUCCGGUGCGGAACG [A20C C30U C46A C62G A65G] as the variant, how does the yeast fitness read?
Its yeast fitness is 0.534.

Which yeast fitness does the source give for GUUCCGUUGGCGUAAUGGUCACGCGUCUCCCUCCUAAAGAGAAGACUGCGGGUUCGUGUCCCGUACGGAACG [A20C G38A A57U] here?
The yeast fitness was at most 0.5.

For GUUCCGUUGGCGUAAUGGUCACGCGUCUCUCUCCUAAGGAGAAGACUGCGGGUUCGAGUCCCGUACGGAACG [A20C C30U], which yeast fitness is on record?
The yeast fitness was 0.903.

Which yeast fitness does the source give for GUUCCGUUGGCGUAAUGGUCACGCGUCUCCCUCAUAGGGAGAAGACUGCGGGUUCGAGUCCUGUAUGGAACG [A20C C34A A37G C62U C66U] here?
The yeast fitness was 0.554.

Which yeast fitness does the source give for GUUCCGUUGGCGUAAUGGUCACGCGUCUCGCUCCUAAGGAGAAGACUGCGGGGUCGAGUCGCGUACGGAACG [A20C C30G U53G C61G] here?
Its yeast fitness is 0.621.

With GUUCCGUUGGCGUAAUGGUCACGCGUCUCCCUCGUAAGGAGACGACUGCGGGUUCAAGUCUCGUGCGGAACG [A20C C34G A43C G56A C61U A65G] as the variant, how does the yeast fitness read?
The yeast fitness was at most 0.5.

Which yeast fitness does the source give for GUUCCGUUGGCGUAAUGGUCACGCGUCUCCCUCCUAAGGAGAACACUGCGGGUUCGAGUCUCGUACGGAACG [A20C G44C C61U] here?
The yeast fitness was 0.56.

— the RNAGym collection of RNA variant scans (doi:10.1126/science.aae0568)
